# From article PMC10876062 (Science (New York, N.Y.), 2023)
# Tests used:
# [1] = tested on: representative Gram-positive and -negative bacteria; experiment: Antimicrobial activity against bacteria; type: cell-based; details: CFUs and O.D. normalized to 0 μM PYY
# Summary of the method: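 Gram-positive and Gram-negative bacteria were exposed to a range of test peptide concentrations, with or without mucus, and compared with a magainin-2 reference peptide. Surviving CFUs were normalised to 0 μM peptide, and O.D. growth to wells with 0 μM peptide. Each assay was run in duplicate, three times, and analysed by ANOVA.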
# C. albicans hyphae [2] = experiment: Propidium iodide membrane permeabilization of C. albicans hyphae; type: cell-based, Candida albicans
# Summary of the method: (§1)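 C. albicans yeast and hyphae were exposed to FITC-tagged test peptide and stained with propidium iodide to read membrane permeabilization. Exposure was in standard antimicrobial peptide assay buffer, in the preferred growth medium (YPD for yeast, RPMI for hyphae), or in buffer plus 2.5% w/v porcine mucus. For hyphae, the assay was repeated with sodium sulfate added as an anionic charge quencher.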
# C. albicans hyphae [3] = experiment: C. albicans hyphal growth; type: cell-based, Candida albicans
# Summary of the method: (§2)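 C. albicans hyphae were grown in RPMI. They were exposed to the test peptide with or without 2.5% w/v porcine […], alongside scrambled-peptide and magainin-2 controls. Read-outs were respiration by XTT tetrazolium assay, dry weight, biofilm adherence and CFUs. Each assay was run in duplicate, three times.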
# C. albicans hyphae [4] = experiment: C. albicans hyphal respiration; type: cell-based, Candida albicans; details: XTT assay; increasing concentrations, with or without 2.5% w/v mucin
# Summary of the method: as §2
# C. albicans yeast [5] = experiment: Propidium iodide membrane permeabilization of C. albicans yeast; type: cell-based, Candida albicans; details: 30 μM peptide
# Summary of the method: as §1
# [6] = Mucus vs. aqueous partitioning in vitro across 10 kDa MWCO filter; type: physicochemical; details: 10 kDa MWCO filter separating mucus and aqueous wells
# Summary of the method: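 Test peptide was added to either the mucus well or the aqueous well of a pair separated by a 10 kDa MWCO filter. Experiments were run in triplicate and repeated three times, with a t-test for comparison.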
# [7] = tested on: C. albicans hyphae on Caco-2 cells; experiment: C. albicans hyphae-GFP attachment to Caco-2 cells; type: cell-based, Candida albicans; details: 20 μM peptide, 6 hours, confluent Caco-2, vs vehicle
# C. albicans yeast [8] = experiment: C. albicans yeast survival; type: cell-based, Candida albicans; details: increasing concentrations, media with or without 2.5% w/v mucin; CFU and O.D.
# Summary of the method: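 C. albicans yeast were grown in YPD. They were exposed to the test peptide with or without 2.5% w/v porcine […], alongside scrambled-peptide and magainin-2 controls. Survival was read as CFUs and growth as optical density. Each assay was run in duplicate, three times.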
substance,measurement,setting,value
magainin-2 [reference compound],Antimicrobial activity against Gram-positive and -negative bacteria,[1],more effective
"PYY3–36: circulating endocrine form, formed by removal of two N-terminal amino acids by DPP-IV [reference compound]","Permeabilization / disruption of hyphae (PI), in words","C. albicans hyphae [2]; propidium iodide, compared with PYY1–36 (native L-isoform)",Less pronounced permeabilization
same,Effect on biofilm,C. albicans hyphae [3]; biofilm adherence,No differences
same,Effect on hyphal respiration,C. albicans hyphae [4],less activity
PYY1–36 - fluorescein isothiocyanate (FITC) tagged peptide: FITC tagged PYY1–36,Co-localization of tagged peptide with PI signal,"C. albicans hyphae [2]; FITC-tagged peptide, fluorescence microscopy",co-localized with the PI signal within hyphae
"PYY1–36: unmodified, full length peptide YY expressed by Paneth cells",Concentration at which permeabilization of hyphae was observed (PI),"C. albicans hyphae [2]; hyphae induced in presence of 2.5% w/v porcine mucin, propidium iodide",30 µM
same,Peptide-induced permeability (PI) in presence of sodium sulfate,C. albicans hyphae [2]; sodium sulfate as anionic quencher of cationic charge,reduced
same,Permeabilization of yeast (PI),C. albicans yeast [5],unaffected
same,Shape of dose-response in biofilm and colony forming units,C. albicans hyphae [3]; 2.5% w/v mucin present,sigmoidal dose-response curve
same,Concentration of peak effect (biphasic dose-response),C. albicans hyphae [3]; aqueous (RPMI) buffer,~ 30 μM
same,Concentration of loss of activity (biphasic dose-response),"C. albicans hyphae [3]; aqueous (RPMI) buffer, attributed to self-aggregation",100 µM
same,Concentration at which biofilm formation was significantly reduced,"C. albicans hyphae [3]; aqueous conditions, biofilm adherence",20 to 50 µM
same,Concentration at which hyphal growth was significantly reduced,"C. albicans hyphae [3]; aqueous conditions, dry weight",20 to 50 µM
same,Partitioning between mucus and aqueous compartments,[6],preferentially partitions into mucus
same,Numbers of hyphae attached to Caco-2 cells,[7],significantly reduced
same,Effect on hyphal respiration,C. albicans hyphae [4],decrease in hyphal respiration
same,Antimicrobial activity against Gram-positive and -negative bacteria,[1],less activity compared with more effective magainin-2
same,Effect on yeast numbers or density,C. albicans yeast [8],did not affect
